Results reported in ChEMBL document CHEMBL1156799, “Synthesis and biological evaluation of N-hydroxyphenylacrylamides and N-hydroxypyridin-2-ylacrylamides as novel histone deacetylase inhibitors” (J Med Chem, 2010).

How the values were obtained:
[1] = Metabolic stability in mouse liver microsomes assessed as half life; format: ADME, Microsome
[2] = Metabolic stability in human hepatic microsomes at 1 uM after 30 mins at 37 degC; format: ADME; conditions: liver microsomes, read-out: Stability
Outline: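 Compound at 1 μM preincubated 10 min at 37 °C in potassium phosphate buffer pH 7.4 with 0.5 mg/mL human or mouse hepatic microsomes; NADP/G6P/G6P-DH cofactor mix added; samples at 0 and 30 min analysed by LC-MS/MS (MRM, verapamil internal standard); % remaining = area 30 min/area 0 min × 100.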

[3] = Metabolic stability in mouse hepatic microsomes at 1 uM after 30 mins at 37 degC; conditions: liver microsomes
[4] = Oral bioavailability in CD1 mouse at 15 mg/kg; format: ADME, organism-based; conditions: in vivo
Outline: (§1)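 Mice dosed orally by gavage at 15 mg/kg, compound in water at 3 mg/mL of the base; iv comparison dose 5 mg/kg in normal saline; 27-30 animals per group; plasma from serial blood samples, protein-precipitated, kept at -80 °C, quantified by LC/MS/MS.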

[5] = Half life in CD1 mouse at 15 mg/kg, po; format: ADME, organism-based; design: dose 15 mg/kg, route oral; conditions: in vivo; outline: as §1
[6] = AUC (0 to 24 hrs) in CD1 mouse at 5 mg/kg, iv; format: ADME, organism-based; design: time < 24 hr, dose 5 mg/kg, route intravenous; conditions: plasma
Outline: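 Mice given single iv dose of 5 mg/kg, compound in normal saline at 1 mg/mL as rapid bolus; 27-30 animals per group; blood sampled at several times after dosing, plasma separated by centrifugation, proteins precipitated, stored -80 °C, analysed by LC/MS/MS (ESI).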

[7] = Clearance in CD1 mouse at 5 mg/kg, iv; conditions: in vivo
Mus musculus [8] = test: Volume of distribution at steady state in CD1 mouse at 5 mg/kg, iv; conditions: in vivo
[9] = AUC (0 to infinity) in CD1 mouse at 5 mg/kg, iv; format: ADME, organism-based; design: time infinity, dose 5 mg/kg, route intravenous; conditions: plasma
Mus musculus [10] = organism: Mus musculus; test: Hepatic blood flow in mouse; format: ADME, organism-based, Liver
in vitro = conditions: human, liver microsomes

Structure (SMILES)	remaining at 0.5 h, 1 µM [2]	remaining at 0.5 h, 1 µM [3]	bioavailability [4]	half-life [5]	clearance [7]	Vdss (Mus musculus [8])	AUC(0-inf) [9]	other results
O=C(/C=C/c1ccc2c(c1)nc(CCc1ccccc1)n2CCN1CCCC1)NO								half-life [1]: 0.05 h
CN1CCN(c2ccc(C(=O)/C=C/c3ccc(/C=C/C(=O)NO)cc3)cc2)CC1	33%	9.1%						
CN1CCN(Cc2ccc(C(=O)/C=C/c3cccc(/C=C/C(=O)NO)n3)cc2)CC1	51%	46%	2.6%	7.3 h	29.2 mL/min/kg	16.07 L/kg		AUC(0-t) at 24 h [6]: 2520 ng·h/mL
O=C(/C=C/c1cccc(/C=C/C(=O)c2ccccc2)c1)NO	9%	6%						
CN1CCN(Cc2ccccc2C(=O)/C=C/c2ccc(/C=C/C(=O)NO)nc2)CC1	93%	53%	4.5%	5.55 h	55.8 mL/min/kg	11.7 L/kg	1490 ng·h/mL	
CN1CCN(Cc2ccc(C(=O)/C=C/c3cccc(/C=C/C(=O)NO)c3)cc2)CC1	44%	33%						
O=C(/C=C/c1cccc(/C=C/C(=O)c2ccccc2)n1)NO	38%	11%						
CN1CCN(c2ccccc2C(=O)/C=C/c2ccc(/C=C/C(=O)NO)cc2)CC1	38%	34%	18.1%	2 h	119 mL/min/kg	5.4 L/kg	698 ng·h/mL	
CN1CCN(Cc2cccc(C(=O)/C=C/c3cccc(/C=C/C(=O)NO)n3)c2)CC1	45%	40%						
CN1CCN(c2ccc(C(=O)/C=C/c3cccc(/C=C/C(=O)NO)n3)cc2)CC1	35%	19%						
CN1CCN(Cc2cccc(C(=O)/C=C/c3ccc(/C=C/C(=O)NO)nc3)c2)CC1	32%	46%	3.9%	6.7 h	113 mL/min/kg	28.4 L/kg	736 ng·h/mL	
CN1CCN(c2ccc(C(=O)/C=C/c3ccc(/C=C/C(=O)NO)nc3)cc2)CC1	43%	3.8%						
CN1CCN(Cc2ccc(C(=O)/C=C/c3ccc(/C=C/C(=O)NO)cc3)cc2)CC1	61%	17%						
CN1CCN(Cc2cccc(C(=O)/C=C/c3cccc(/C=C/C(=O)NO)c3)c2)CC1	39%	25%						
CN1CCN(c2cccc(C(=O)/C=C/c3ccc(/C=C/C(=O)NO)cc3)c2)CC1	44%	6.2%						
CN1CCN(Cc2cccc(C(=O)/C=C/c3ccc(/C=C/C(=O)NO)cc3)c2)CC1	23%	17%						
CN1CCN(Cc2ccc(C(=O)/C=C/c3ccc(/C=C/C(=O)NO)nc3)cc2)CC1	47%	56%	5.5%	9.7 h	79.2 mL/min/kg	31.9 L/kg	1050 ng·h/mL	

Structure (SMILES)	remaining at 0.5 h, 1 µM [2]	remaining at 0.5 h, 1 µM [3]	bioavailability [4]	half-life [5]	clearance [7]	Vdss (Mus musculus [8])	AUC(0-inf) [9]	other results
CN1CCN(c2ccccc2C(=O)/C=C/c2cccc(/C=C/C(=O)NO)c2)CC1	62%	44%						
CN1CCN(c2cccc(C(=O)/C=C/c3ccc(/C=C/C(=O)NO)nc3)c2)CC1	41%	20%						
CN1CCN(c2cccc(C(=O)/C=C/c3cccc(/C=C/C(=O)NO)n3)c2)CC1	35%	29%	2%	8.5 h	55.3 mL/min/kg	18.3 L/kg	1510 ng·h/mL	
O=C(/C=C/c1cc(/C=C/C(=O)c2ccccc2)ccn1)NO	16%	14%						
CN1CCN(c2cccc(C(=O)/C=C/c3cccc(/C=C/C(=O)NO)c3)c2)CC1	55%	7.2%						
O=C(/C=C/c1ccc(/C=C/C(=O)c2ccccc2)cc1)NO	5%	2%						
CN1CCN(c2ccccc2C(=O)/C=C/c2cccc(/C=C/C(=O)NO)n2)CC1	58%	57%	2.9%	8.6 h	44 mL/min/kg	13.9 L/kg	1900 ng·h/mL	
CN1CCN(Cc2ccccc2C(=O)/C=C/c2cccc(/C=C/C(=O)NO)c2)CC1	62%	35%	3.1%	8.27 h	98 mL/min/kg	20.1 L/kg	849 ng·h/mL	
O=C(/C=C/c1ccc(/C=C/C(=O)c2ccccc2)cn1)NO	14%	6%						
CN1CCN(c2ccccc2C(=O)/C=C/c2ccc(/C=C/C(=O)NO)nc2)CC1	65%	61%	6.3%	2.3 h	59.7 mL/min/kg	2.1 L/kg	1400 ng·h/mL	
CN1CCN(Cc2ccccc2C(=O)/C=C/c2ccc(/C=C/C(=O)NO)cc2)CC1	56%	4.2%						
CN1CCN(c2ccc(C(=O)/C=C/c3cccc(/C=C/C(=O)NO)c3)cc2)CC1	40%	5.9%						
CN1CCN(Cc2ccccc2C(=O)/C=C/c2cccc(/C=C/C(=O)NO)n2)CC1	67%	40%						
O=C(/C=C/c1cccc(S(=O)(=O)Nc2ccccc2)c1)NO [BELINOSTAT]			6.66%	1.21 h	193 mL/min/kg	5.03 L/kg	431 ng·h/mL	
Cc1[nH]c2ccccc2c1CCNCc1ccc(/C=C/C(=O)NO)cc1 [PANOBINOSTAT]			4.6%	1.37 h	305 mL/min/kg	15.1 L/kg	273 ng·h/mL	
O=C(CCCCCCC(=O)Nc1ccccc1)NO [VORINOSTAT]			12.1%	0.5 h	127 mL/min/kg	1.2 L/kg	657 ng·h/mL	LBF (Mus musculus [10]): 90 mL/min/kg; half-life [1]: 0.467 h; half-life (in vitro): 1 h
